Laboratory results from ChEMBL document CHEMBL2429849, “Substrate-based fragment identification for the development of selective, nonpeptidic inhibitors of striatal-enriched protein tyrosine phosphatase” (J Med Chem, 2013).
Active and inactive are the calls of the source. The calls are words filed in the database; no cut-off is given here.

Tests used:
[1] = biological target: T1, Tyrosine-protein phosphatase non-receptor type 5 (Rattus norvegicus) (UniProt P35234); assay: Inhibition of STEP in Sprague-Dawley rat embryo primary cortical neurons assessed as phosphorylation of ERK1/2 at 0.1 to 10 uM after 1 hr by Western blot analysis; conditions: Cerebral cortex neuron
T1 sequence (whole entry): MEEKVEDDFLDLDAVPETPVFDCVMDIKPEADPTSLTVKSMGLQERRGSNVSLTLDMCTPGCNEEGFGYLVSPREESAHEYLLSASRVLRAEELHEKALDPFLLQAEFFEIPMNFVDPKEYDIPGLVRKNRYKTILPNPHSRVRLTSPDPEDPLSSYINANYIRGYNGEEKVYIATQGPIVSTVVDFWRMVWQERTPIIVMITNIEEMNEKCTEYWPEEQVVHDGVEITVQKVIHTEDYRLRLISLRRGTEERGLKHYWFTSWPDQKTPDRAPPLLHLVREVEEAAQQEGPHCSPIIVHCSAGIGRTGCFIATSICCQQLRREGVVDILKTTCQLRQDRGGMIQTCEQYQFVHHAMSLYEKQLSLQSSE
Outline: (§1)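 E18 rat cortical neurons were trypsin-dissociated and plated on poly-D-lysine in Neurobasal with 2% B27, then grown 18–21 days at 37 °C. Compound was added at final 0, 0.1, 1 or 10 μM (0.1% DMSO) for 1 h at 37 °C. Cells were lysed in RIPA with protease/phosphatase inhibitors and protein measured by BCA. Phospho and total proteins were blotted by SDS-PAGE, with antibodies overnight at 4 °C and chemiluminescent detection.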

[2] = biological target: T2, Receptor-type tyrosine-protein phosphatase C (Homo sapiens, UniProt P08575); assay: Inhibition of human CD45 using pNPP as substrate after 5 mins by spectrophotometric plate reader analysis
T2 sequence (P08575 whole entry): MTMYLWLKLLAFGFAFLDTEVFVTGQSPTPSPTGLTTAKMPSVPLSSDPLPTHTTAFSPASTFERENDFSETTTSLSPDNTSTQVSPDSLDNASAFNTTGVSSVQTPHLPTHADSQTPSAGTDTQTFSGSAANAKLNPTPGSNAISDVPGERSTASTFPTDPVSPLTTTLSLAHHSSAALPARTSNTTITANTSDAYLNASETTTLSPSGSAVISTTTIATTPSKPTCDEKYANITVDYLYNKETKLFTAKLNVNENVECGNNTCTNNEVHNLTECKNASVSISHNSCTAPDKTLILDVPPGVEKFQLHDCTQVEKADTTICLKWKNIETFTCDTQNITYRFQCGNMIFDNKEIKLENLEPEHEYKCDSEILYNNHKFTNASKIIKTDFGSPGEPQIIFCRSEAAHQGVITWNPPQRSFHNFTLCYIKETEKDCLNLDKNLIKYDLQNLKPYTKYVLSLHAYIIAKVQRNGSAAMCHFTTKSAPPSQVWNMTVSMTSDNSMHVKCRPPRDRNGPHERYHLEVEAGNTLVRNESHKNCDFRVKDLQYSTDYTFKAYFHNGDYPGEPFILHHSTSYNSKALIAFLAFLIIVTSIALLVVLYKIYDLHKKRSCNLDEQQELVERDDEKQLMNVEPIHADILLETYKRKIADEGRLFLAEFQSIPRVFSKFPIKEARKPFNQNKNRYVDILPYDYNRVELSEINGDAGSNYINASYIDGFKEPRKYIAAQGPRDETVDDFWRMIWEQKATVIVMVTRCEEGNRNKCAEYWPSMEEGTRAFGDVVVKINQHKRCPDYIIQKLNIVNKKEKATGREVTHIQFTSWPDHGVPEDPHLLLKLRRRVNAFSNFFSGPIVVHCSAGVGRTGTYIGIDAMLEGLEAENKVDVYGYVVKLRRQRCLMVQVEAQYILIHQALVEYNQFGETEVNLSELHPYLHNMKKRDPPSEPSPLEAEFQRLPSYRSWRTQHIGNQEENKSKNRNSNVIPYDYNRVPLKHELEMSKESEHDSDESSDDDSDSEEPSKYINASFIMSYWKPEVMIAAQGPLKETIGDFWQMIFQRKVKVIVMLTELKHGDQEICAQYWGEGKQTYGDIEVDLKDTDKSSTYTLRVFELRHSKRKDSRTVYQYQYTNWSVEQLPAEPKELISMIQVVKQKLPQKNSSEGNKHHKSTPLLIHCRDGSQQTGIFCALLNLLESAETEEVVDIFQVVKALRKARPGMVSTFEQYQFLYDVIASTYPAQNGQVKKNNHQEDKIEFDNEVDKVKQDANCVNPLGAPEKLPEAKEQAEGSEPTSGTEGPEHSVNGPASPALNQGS
Outline: (§2)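 Enzyme preincubated 5 min at 27 °C with serially diluted inhibitor (from DMSO) in imidazole/NaCl buffer pH 7.0 with 0.01% Triton X-100 and 5 mM DTT. Started with pNPP (500 μM in assay) and read at 405 nm for 20 min. The pNPP KM was measured for each enzyme. Ki from nonlinear regression of substrate–velocity curves at several inhibitor levels; at least duplicate.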

[3] = biological target: T1, Tyrosine-protein phosphatase non-receptor type 5 (Rattus norvegicus); assay: Inhibition of STEP in Sprague-Dawley rat embryo primary cortical neurons assessed as phosphorylation of GluN2B at 0.1 to 10 uM after 1 hr by Western blot analysis; conditions: Cerebral cortex neuron; outline: as §1
[4] = biological target: Receptor-type tyrosine-protein phosphatase F (Homo sapiens, UniProt P10586); assay: Inhibition of human LAR using pNPP as substrate after 5 mins by spectrophotometric plate reader analysis; outline: as §2
Homo sapiens = organism: Homo sapiens; assay: Selectivity ratio of Ki for human MKP5 to Ki for human STEP
Outline: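 STEP, CD45, LAR and TC-PTP used pNPP (500 μM) in imidazole/NaCl pH 7.0 with Triton X-100, read at 405 nm for 20 min. MKP5 used DiFMUP in Tris-HCl pH 8.0. The enzyme's own pNPP KM was used in analysis; ratio of the Ki values.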

[5] = Effective permeability of the compound at pH 7.4 by PAMPA; assay type: ADME; conditions: read-out: Peff

Chain of Receptor-type tyrosine-protein phosphatase F (P10586 whole entry): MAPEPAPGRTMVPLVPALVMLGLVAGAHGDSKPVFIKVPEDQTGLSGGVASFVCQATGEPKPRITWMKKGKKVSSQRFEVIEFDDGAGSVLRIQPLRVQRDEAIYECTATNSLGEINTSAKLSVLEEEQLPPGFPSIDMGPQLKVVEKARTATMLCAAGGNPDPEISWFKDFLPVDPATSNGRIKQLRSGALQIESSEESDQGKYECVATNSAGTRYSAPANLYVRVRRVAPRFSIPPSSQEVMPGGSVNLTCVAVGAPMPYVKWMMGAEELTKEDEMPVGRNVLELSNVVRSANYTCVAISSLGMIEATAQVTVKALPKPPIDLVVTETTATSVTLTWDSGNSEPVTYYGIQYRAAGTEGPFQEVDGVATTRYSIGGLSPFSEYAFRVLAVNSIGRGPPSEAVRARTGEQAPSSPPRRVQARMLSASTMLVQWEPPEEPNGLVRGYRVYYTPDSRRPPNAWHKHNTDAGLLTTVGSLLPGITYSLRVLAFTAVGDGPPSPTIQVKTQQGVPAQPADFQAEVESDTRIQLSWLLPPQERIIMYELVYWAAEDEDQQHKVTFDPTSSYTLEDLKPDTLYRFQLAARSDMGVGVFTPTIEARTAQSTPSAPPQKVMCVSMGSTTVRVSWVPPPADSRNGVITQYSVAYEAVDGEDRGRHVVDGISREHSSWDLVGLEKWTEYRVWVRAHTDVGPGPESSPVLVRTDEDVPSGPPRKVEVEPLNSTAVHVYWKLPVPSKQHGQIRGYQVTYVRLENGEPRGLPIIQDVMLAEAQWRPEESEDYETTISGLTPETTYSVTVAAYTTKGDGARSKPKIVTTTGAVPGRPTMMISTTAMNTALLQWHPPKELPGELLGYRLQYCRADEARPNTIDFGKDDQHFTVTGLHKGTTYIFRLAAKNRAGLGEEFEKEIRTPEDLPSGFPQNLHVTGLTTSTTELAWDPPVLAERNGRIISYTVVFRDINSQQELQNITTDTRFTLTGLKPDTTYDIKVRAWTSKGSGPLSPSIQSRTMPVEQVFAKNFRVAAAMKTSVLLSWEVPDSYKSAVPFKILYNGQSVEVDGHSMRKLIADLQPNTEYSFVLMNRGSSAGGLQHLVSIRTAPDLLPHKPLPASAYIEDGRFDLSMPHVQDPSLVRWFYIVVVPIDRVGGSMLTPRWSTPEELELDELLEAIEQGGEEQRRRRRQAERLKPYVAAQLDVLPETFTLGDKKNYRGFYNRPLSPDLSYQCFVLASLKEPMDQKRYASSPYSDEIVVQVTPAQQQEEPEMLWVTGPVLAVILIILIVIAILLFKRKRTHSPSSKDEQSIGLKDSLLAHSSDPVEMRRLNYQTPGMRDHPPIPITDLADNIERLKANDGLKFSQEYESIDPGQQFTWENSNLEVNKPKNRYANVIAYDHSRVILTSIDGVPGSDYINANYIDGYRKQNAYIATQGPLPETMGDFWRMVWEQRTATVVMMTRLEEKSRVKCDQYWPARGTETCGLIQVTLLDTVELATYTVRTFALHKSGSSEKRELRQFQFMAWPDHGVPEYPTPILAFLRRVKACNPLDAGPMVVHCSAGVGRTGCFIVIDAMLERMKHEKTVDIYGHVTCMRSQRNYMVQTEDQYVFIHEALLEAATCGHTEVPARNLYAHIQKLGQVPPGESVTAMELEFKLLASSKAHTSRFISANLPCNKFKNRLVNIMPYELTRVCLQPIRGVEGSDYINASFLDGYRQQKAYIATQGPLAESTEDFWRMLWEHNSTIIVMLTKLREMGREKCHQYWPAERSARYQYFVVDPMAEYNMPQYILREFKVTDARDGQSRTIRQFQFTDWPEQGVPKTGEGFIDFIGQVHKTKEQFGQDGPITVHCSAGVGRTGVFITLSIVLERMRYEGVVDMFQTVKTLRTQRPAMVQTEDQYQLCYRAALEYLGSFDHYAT

Structure (SMILES)	inhibition [1]	Ki [2] [µM]	inhibition [3]	Ki [4] [µM]	Ratio Ki (Homo sapiens)	Papp [5] [×10⁻⁶ cm/s]
O=P(O)(O)[C@H](O)c1ccc(-c2cccc([C@H](O)c3ccc(Cl)c(Cl)c3)c2)cc1	Active	270	Active	390	–	–
O=P(O)(O)[C@H](O)c1ccc(-c2cccc([C@@H](O)c3ccc(Cl)c(Cl)c3)c2)cc1	Active	340	Active	360	41	< 0.1
